Screening results: PubChem, several laboratories
Plk1 PBD FP = Plk1 polo box domain binding inhibitors, primary screen, biochemical, fluorescence polarization; Serine/threonine-protein kinase PLK1 (Homo sapiens), P53350; Plk1 PBD phosphopeptide binding; inhibition, %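 (tested at about 20 µM)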; actives 0.13% (n = 97,000); in the data active = inhibition above about 34%, passing the limit was not always enough
LYP inh 2 = PTPN22 phosphatase inhibitors, primary screen, biochemical, DiFMUP fluorescence, 2 µM. Tyrosine-protein phosphatase non-receptor type 22 (Homo sapiens), Q9Y2R2. recombinant LYP catalytic domain. inhibition, % at 2 µM. actives 0.21% (n = 96,000);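 active = inhibition at 2 µM at or above a set limit, the screen mean plus 3 SD, cut at about 24% in these data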;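 also: 0% = DMSO with enzyme and 100% = enzyme fully blocked by orthovanadate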
PTPN22 act = LYP phosphatase activators, primary screen, biochemical, DiFMUP fluorescence, 2 µM; Tyrosine-protein phosphatase non-receptor type 22 (Homo sapiens), Q9Y2R2; recombinant LYP; 0 = plate median, 100 = signal doubled; activation, % at 2 µM; actives 0.11% (n = 96,000); AID 697, 2007;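 active = activation at 2 µM above a set limit, the mean plus 5 SD, cut at about 37% in these data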
DAT uptake mod = changed hDAT dopamine uptake under cocaine IC80, either direction, primary screen, cocaine antagonist project, cell-based, LLC-PK1 hDAT, [14C]-dopamine uptake, MLSMR | Sodium-dependent dopamine transporter (Homo sapiens), Q01959 | LLC-PK1 hDAT cells, [14C]-dopamine uptake with cocaine IC80; actives deviate in either direction | B-score at 10 µM | actives 1.3% (n = 110,000) | AID 449768, 2010;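 active = Z score or B-score, a plate-position-corrected score, falls beyond the plate's 99.7% confidence bounds, in either direction; inactive = both scores lie inside the 99.7% bounds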;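 also: scored against the spread of the other compound wells on the same plate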
Rev-RRE block = HIV-1 Rev-RRE binding inhibitors, primary screen, biochemical, FRET, protein-RNA interaction; actives 0.79% (n = 97,000); Rev peptide-RRE RNA binding; inhibition, % at 8 µM; P05866;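 active = inhibition above the screen-wide mean plus 3 SD, cut at about 35% in these data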;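 also: 0% = median DMSO wells and 100% = median Neomycin B control wells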
Target sequence (P05866 whole entry, looked up): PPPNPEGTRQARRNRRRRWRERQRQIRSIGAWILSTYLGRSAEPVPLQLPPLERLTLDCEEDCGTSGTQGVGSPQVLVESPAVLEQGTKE
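assay system = Cy5-tagged RRE RNA duplex with fluorescein-tagged Rev peptide | incubation = 5 + 15 min at 25 °C | also added = labelled Rev peptide | measure = % inhibition of FRET ratio versus controls | benchmarks = DMSO wells as 0% and neomycin B wells as 100% inhibition | measured by = FRET fluorescence readout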
PLK1 inh = human PLK1 kinase inhibitors, primary screen, biochemical, TR-FRET; recombinant PLK1 kinase, TR-FRET peptide phosphorylation; actives 0.53% (n = 97,000); inhibition, % at 10 µM; Serine/threonine-protein kinase PLK1 (Homo sapiens), P53350;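 active = inhibition of 50% or more in the single-concentration screen; inactive = inhibition below 50%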;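 also: 0% = DMSO max control and 100% = H-89 dihydrochloride min control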
* = called active by the depositor; [ ] = dose if it differs, or a comment. This is a sample that favours compounds with a hit; in the whole collection about 2.7% have one here.

CC(=O)Nc1ccc(S(=O)(=O)NCc2ccc3c(c2)cc(C)n3C)cc1 was read as Plk1 PBD FP 13, DAT uptake mod -0.83, Rev-RRE block 2 and PLK1 inh 62*.
`COc1cc(N2CCCC2)c(OC)cc1/C=C(/C#N)c1ccc(F)cc1` gave Plk1 PBD FP -132, LYP inh 2 -6, PTPN22 act 6, DAT uptake mod -1.6, Rev-RRE block 95*[fluorescence artefact?] and PLK1 inh -28.
For CCCCOC(=O)C1=C(C)Nc2ncnn2C1c1cccc(OC)c1OC (stereo not given) the results were Plk1 PBD FP -19, LYP inh 2 10, PTPN22 act -7, DAT uptake mod -2.9*, Rev-RRE block 6 and PLK1 inh -4.
`CCCOC(=O)Cc1n[nH]c(=O)[nH]c1=O` gave Plk1 PBD FP -7, LYP inh 2 -8, PTPN22 act 6, DAT uptake mod -2.2*, Rev-RRE block 5 and PLK1 inh -10.
Screening CCc1nc2sc3c(c2c(=O)n1N)CCC3 returned Plk1 PBD FP 3, LYP inh 2 -13, PTPN22 act 11, DAT uptake mod 0.24, Rev-RRE block 2 and PLK1 inh -16.
Screening CN(C)CCNc1oc(COc2ccc(Cl)cc2Cl)nc1C#N returned Plk1 PBD FP -4, LYP inh 2 1, PTPN22 act 2, DAT uptake mod -0.2, Rev-RRE block 16 and PLK1 inh -6.
CN1C(C(=O)NCc2ccc(OC(F)(F)F)cc2)CC2Cn3c(nc4cc(Cl)c(Cl)cc43)C21 (stereo not given) was read as DAT uptake mod 1.7.
`COc1ccc(/C=C2/SC(c3ccc(C)cc3)=NC2=O)cc1OC` gave Plk1 PBD FP -61, LYP inh 2 -4, PTPN22 act 1, DAT uptake mod 0.14, Rev-RRE block 114*[fluorescence artefact?] and PLK1 inh -33.
For COc1ccc(C(=O)/C=C/c2ccc(OC)cc2OC)c(O)c1 the results were DAT uptake mod 0.66.
CCCCn1c(SCC(=O)N2c3ccccc3Sc3ccccc32)nc2c1c(=O)n(C)c(=O)n2C was read as Plk1 PBD FP 2, LYP inh 2 23, PTPN22 act -23, DAT uptake mod 3.2*, Rev-RRE block 0 and PLK1 inh -6.
For NS(=O)(=O)c1cccnc1Nc1c(Cl)cccc1Cl the results were Plk1 PBD FP 7, LYP inh 2 2, PTPN22 act -4, DAT uptake mod -1.3, Rev-RRE block 3 and PLK1 inh -6.
Screening COCCn1c(SCc2nc(N)nc(Nc3ccccc3C)n2)nc2ccccc2c1=O returned Plk1 PBD FP 14, LYP inh 2 -9, PTPN22 act 5, DAT uptake mod 0.79, Rev-RRE block 5 and PLK1 inh 1.
For CC(C)(C)CN1C(N)=NC[C@@H]1c1ccccc1 the results were DAT uptake mod 0.14.
Screening CN(C)c1ccc(/C=C/c2cc[n+]([O-])cc2)cc1 returned Plk1 PBD FP -50, LYP inh 2 -6, PTPN22 act 7, DAT uptake mod -1.6, Rev-RRE block 120*[fluorescence artefact?] and PLK1 inh -13.
Screening CCOc1cccc(-c2nnc3sc(C4CCCCC4)nn23)c1 returned Plk1 PBD FP -5, LYP inh 2 1, PTPN22 act -3, DAT uptake mod 1.9, Rev-RRE block 8 and PLK1 inh -9.
